High-throughput results: PubChem, several laboratories
IDE cell activ – human IDE activators in live cells, primary screen, fluorescence polarization, HEK cells, FAbeta-B substrate | Insulin-degrading enzyme (Homo sapiens), P14735 | FAbeta-B cleavage; 0% vehicle, 100% cell-free pure enzyme wells | activation, % at 5.96 µM | hit rate 0.073% among 340,000;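 active = activation above the mean of all tested compounds plus 3 SD, set per screening campaign, cut at about 17% in these data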
CSN deneddyl inh – inhibitors of CSN-mediated cullin deneddylation, primary screen, biochemical, fluorescence polarization, uHTS; COP9 signalosome complex subunit 5 (Homo sapiens), Q92905; Purified CSN, SCF-Nedd8-OG deneddylation; inhibition, % at 12.5 µM; hit rate 0.38% among 360,000; AID 651999, 2013;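 active = pattern-corrected inhibition above about 35%, with an unprinted fluorescence ratio check between 0.5 and 1.5, limit read from the data, passing the limit was not always enough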;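 note: 0% = enzyme with substrate and 100% = substrate without enzyme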
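Assay system: purified human Csn5 enzyme expressed in HEK293T cells; measure: % inhibition; also added: SCFSkp2-Nedd8OG substrate at 10 nM final; technique: fluorescence polarization; times: reaction 90 min, room temperature; medium: Tris buffer pH 7.5, NaCl, DTT, Tween-20, trehalose, ovalbumin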
TPT1 inh – Candida albicans TPT1 enzyme inhibitors, primary screen, biochemical, fluorescence polarization | tRNA 2'-phosphotransferase TPT1 (Candida albicans SC5314) | recombinant caTPT1, FP RNA substrate dephosphorylation | inhibition, % at 5 µM | hit rate 0.81% among 300,000 | AID 1962, 2009;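 active = inhibition above the mean of all tested compounds plus 3 SD, set per screening campaign, cut at about 24% in these data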;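 note: plate controls were DMSO alone for no effect and ferristatin control at 100 nM for full effect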
IDE cell inh – human IDE inhibitors in live cells, primary screen, fluorescence polarization, HEK cells, FAbetaB substrate | Insulin-degrading enzyme (Homo sapiens), P14735 | FAbetaB cleavage | inhibition, % at 5.59 µM | hit rate 0.41% among 320,000 | AID 434962, 2010;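 active = percent inhibition above the average of all tested compounds plus 3 SD, set per screening campaign, cut at about 16% in these data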;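 note: IDE supplied by intact live HEK cells; FP after avidin binding of uncleaved biotin substrate so inhibition keeps polarization high; 0% = DMSO wells and 100% = 60 µM reference IDE inhibitor Ii1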
Rpn11 block – Rpn11 (PSMD14) deubiquitinase inhibitors, primary screen, biochemical, fluorescence polarization, uHTS; 26S proteasome non-ATPase regulatory subunit 14 (Homo sapiens), O00487; human 26S proteasome, Ub4-pepOG fluorescence polarization; 20S core pre-blocked with epoxomicin; inhibition, % at 20 µM; hit rate 0.59% among 360,000;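 active = inhibition at 20 µM, scaled to each plate's controls, above about 33%, limit read from the data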
HNF4A DNA FP – change in binding of human HNF4A to DNA, primary screen, biochemical, fluorescence polarization, FITC-DNA; 1 h; activity change, % at 10 µM; hit rate 0.3% among 360,000; in the data active = activity change above about 30%, passing the limit was not always enough
Rpn11 confirm – Rpn11 (PSMD14) deubiquitinase inhibitors, confirmation, biochemical, fluorescence polarization, single concentration | purified human 26S proteasome, Ub4-pepOG fluorescence polarization; proteasome pretreated with epoxomicin | shares compounds with Rpn11 block | inhibition, % at 20 µM | hit rate 29% among 1,900
MMP-2 counter – MMP-2 enzyme inhibition, confirmation, counter-screen for RPN11 inhibitor project, biochemical, fluorescence, single concentration; hit rate 4% among 1,900; recombinant MMP-2, FRET peptide cleavage fluorescence; inhibition, % at 20 µM; shares compounds with Rpn11 block;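 note: human MMP-2 activated beforehand with APMA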
Target sequence (P08253 whole entry, looked up): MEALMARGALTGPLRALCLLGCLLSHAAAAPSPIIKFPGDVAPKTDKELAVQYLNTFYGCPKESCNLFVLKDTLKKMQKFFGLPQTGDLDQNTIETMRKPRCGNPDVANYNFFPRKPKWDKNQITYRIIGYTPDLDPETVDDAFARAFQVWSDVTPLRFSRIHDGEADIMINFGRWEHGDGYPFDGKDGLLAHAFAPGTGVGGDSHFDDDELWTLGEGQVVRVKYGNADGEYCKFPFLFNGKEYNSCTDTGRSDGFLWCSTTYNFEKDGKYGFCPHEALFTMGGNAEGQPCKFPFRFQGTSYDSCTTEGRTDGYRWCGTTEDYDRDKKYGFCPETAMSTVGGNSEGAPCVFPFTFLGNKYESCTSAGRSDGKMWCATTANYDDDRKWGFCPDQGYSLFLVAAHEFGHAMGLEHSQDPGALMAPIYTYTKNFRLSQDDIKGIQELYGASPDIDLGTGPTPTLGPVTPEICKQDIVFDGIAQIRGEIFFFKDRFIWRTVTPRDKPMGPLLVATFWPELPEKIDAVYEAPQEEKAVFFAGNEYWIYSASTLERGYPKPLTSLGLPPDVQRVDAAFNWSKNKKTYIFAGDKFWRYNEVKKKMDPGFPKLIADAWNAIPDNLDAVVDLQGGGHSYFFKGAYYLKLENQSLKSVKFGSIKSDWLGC
Thrombin FP – bovine thrombin protease inhibition, confirmation, counter-screen for Rpn11 inhibitor project, biochemical, fluorescence polarization, single concentration | shares compounds with Rpn11 block | bovine thrombin cleavage of Ub4-pepOG | inhibition, % at 20 µM | hit rate 13% among 1,900 | AID 602333, 2012;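 active = mean inhibition at least 40% at 20 µM, or signal 3 deviations below plate average, so some actives read negative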;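 note: plate controls were thrombin with DMSO for no effect and buffer wells lacking thrombin for full effect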
* hit, by the source's call; x = not tested or not shown; + = active, no number; ! = a repeat was not active. Sampled rows, rich in hits. Any-hit rate of the full collection: about 1.7%. Cut-off read from the data, not from the text of the source, unless noted: active = inhibition above about 40%; inactive = the rest.

SMILES	IDE cell activ	CSN deneddyl inh	TPT1 inh	IDE cell inh	Rpn11 block	HNF4A DNA FP	Rpn11 confirm	MMP-2 counter	Thrombin FP
Cc1nn(-c2ccccc2)c(N2CCCC2)c1/C=C1\N=C(c2ccc(F)cc2)OC1=O	-1.6	5.4	7.1	-0.4	80.7*	1.8	-15.9	-11.7	-20.3
CCOC(=O)[C@]12CCC=C1N(Cc1cccc3ccccc13)C(=O)[C@H](CC(=O)NCCC(C)C)C2	x	-6.5	x	x	x	2.7	x	x	x
CCc1ccccc1NC(=O)CN(C)C(=O)COC(=O)c1c(Cl)cccc1Cl	6.5	1.8	x	x	-3.5	-1.7	x	x	x
Cc1noc(/C=C/c2ccco2)c1S(=O)(=O)N1CCC(C(=O)NC(C)c2ccccc2)CC1 (stereo not given)	4.0	5.3	4.8	2.2	52.3*	21.3	0.5	-37.4	-1.9
CCC(=O)N1CCC1(C)C(=O)Nc1ccc2c(c1)CCN2C(C)=O (stereo not given)	x	0.7	x	x	0.9	-3.8	x	x	x
Cc1ccc(OCC(=O)NNC(=O)CSc2ncnc3sc(C)c(C)c23)cc1	0.0	37.6*	-2.4	-0.4	116.4*	2.8	57.2*	68.3*	-9.8
O=C(Nc1nnc([C@@H]2C[C@H](O)[C@@H](CO)O2)s1)Nc1ccc(F)cc1F	x	-1.0	x	x	0.6	-2.5	x	x	x
COc1ccc(N2CCN(C(=O)CSc3ncccc3-c3nc4ccccc4[nH]3)CC2)cc1	-6.3	20.4	12.9	0.8	35.8*	26.0	8.2	21.5	12.2
COCCN1C[C@@H](CO)O[C@@H](n2cnc3c(NCCCO)ncnc32)C1	x	0.0	x	x	-1.9	2.8	x	x	x
CCOC(=O)/C=c1/s/c(=C\c2c(OC)ccc3ccccc23)c(=O)n1CC(=O)NCC1CCCO1 (stereo not given)	-7.7	9.9	x	x	x	14.8	x	x	x
Cc1ccc(NC(=O)CN2C(=O)NC3(CCCC3)C2=O)cc1S(=O)(=O)N1CCCCC1	7.6	1.7	x	-1.7	-7.1	-1.2	x	x	x
Cc1ccc(Nc2cccccc2=O)cc1	7.3	4.4	-2.5	-1.0	-8.9	-1.4	x	x	x
CCCCOC(=O)c1ccc(NC(=O)COC(=O)C2CC2C)cc1 (stereo not given)	x	-5.0	x	x	1.0	-1.4	x	x	x
NC(N)=NCCCS(=O)(=O)Nc1ccc(Nc2c3ccccc3nc3cc([N+](=O)[O-])ccc23)cc1	-2.7	-4.2	x	x	73.4*	-24.6	-13.2	-35.4	48.1*
CC(=O)Nc1cccc(-c2cc(NC(C)=O)c3ncc(-c4cccc(C(F)(F)F)c4)n3c2)c1	x	6.3	x	x	24.8	11.8	x	x	x
C[C@@H]1CN([C@H](C)CO)C(=O)c2cc(Br)cnc2O[C@@H]1CN(C)C(=O)c1cccc(F)c1	x	-3.2	x	x	-5.3	-0.6	x	x	x
COc1ccc(-c2[nH][nH]c(=O)c2NC(=O)c2ccc(C)cc2)cc1	x	0.6	x	x	16.3	1.8	x	x	x
Cc1ccc(NC(=O)CN(C)C(=O)c2cccc(-n3cccc3)c2)cc1	3.2	29.2	x	x	56.6*	-39.4	85.5*	28.6	21.3
CCOC(=O)[C@]12CCCC=C1N(Cc1ccc3c(c1)OCO3)C(=O)[C@H](CC(=O)NCc1ccc(OC)c(OC)c1)C2	x	-0.8	x	x	x	1.2	x	x	x
[O-][n+]1cccc2c(Br)cc(Br)c(O)c21	-1.0	5.2	1.1	-0.9	52.7*	-3.1	-19.6	-8.4	-7.0
COc1ccc(C(=O)c2[nH]c(N)c(C(=O)NCCc3c[nH]c4ccccc34)c2-c2ccccc2Br)cc1	x	-3.3	x	x	x	3.0	x	x	x
Cc1csc(SCC(=O)Nc2cc(S(=O)(=O)N3CCCC3)ccc2Cl)n1	-4.2	2.2	3.1	-1.7	3.0	-1.1	x	x	x
COc1cccc(C(=O)Nc2cccc(-c3ccccc3)c2)c1	2.6	-3.4	0.8	1.4	48.6*	-19.9	3.9	5.1	-6.0
C=CCn1c(SCC(=O)N(C)C2CCS(=O)(=O)C2)nc2ccccc2c1=O (stereo not given)	-7.8	-6.0	-2.4	-2.3	0.4	1.0	x	x	x
O=C1NC(=S)SC1=Cc1cc(Br)ccc1O	-31.7	31.4	x	x	48.5*	79.8*	22.1	4.3	19.3
SMILES	IDE cell activ	CSN deneddyl inh	TPT1 inh	IDE cell inh	Rpn11 block	HNF4A DNA FP	Rpn11 confirm	MMP-2 counter	Thrombin FP
COc1ccccc1C(=O)N/C(N)=N/c1nc2ccccc2o1	4.3	13.7	13.7	2.6	59.3*	17.6	51.0*	-37.6	8.3
CC(=O)Oc1ccc(CCC(C)OC(C)=O)cc1 (stereo not given)	1.7	4.5	-2.0	2.1	57.5*	0.5	-14.4	-0.4	-11.7
Cc1cc[n+](-c2nc3ccccc3nc2C(=C=[N-])C#N)cc1	2.0	34.9	19.7	-2.3	30.9	26.1	x	x	x
O=C1NC(=O)/C(=C\c2ccccc2OCc2ccc([N+](=O)[O-])cc2)N1	-1.1	2.5	-1.3	2.7	45.4*	0.8	-11.5	-27.1	-15.4
CC(OC(=O)/C(C#N)=C/c1ccc(N(C)C)cc1)C(=O)NCc1ccco1 (stereo not given)	-3.7	14.7	-29.2	3.8	14.6	7.2	x	x	x
COc1ccccc1C(=O)Nc1nnc(SCC(=O)Nc2ccc3c(c2)oc2ccccc23)s1	0.4	2.8	7.2	1.9	63.4*	11.9	22.8	-24.4	-2.0
Cc1ccc(NC(=O)c2ccc(CSc3nccc(C)n3)cc2)cc1	3.7	-6.3	-3.3	5.0	-0.1	1.9	x	x	x
O=C(CN1CCCC1)Nc1nc(-c2ccc(Cl)cc2)cs1	x	-0.3	x	x	7.8	-6.8	x	x	x
CN1/C(=C\C(=O)COC(=O)Cn2nnc(-c3ccccc3)n2)C(C)(C)c2ccccc21	5.5	22.1	-6.2	2.6	40.3*	20.1	44.8*	2.0	6.4
O=c1c2c3c(sc2nc2n1N=C(c1cccs1)CS2)CCCC3	0.3	20.2	4.2	3.2	58.5*	12.4	15.7	-27.4	-16.8
N#CC(=C=[N-])c1nc2ccccc2nc1-[n+]1ccccc1	2.7	44.2*	1.5	4.6	44.9*!	32.1	-8.3	-27.7	-3.2
C=C(CN(C)C)C(=O)c1ccc(OC2OC(COC(C)=O)C(OC(C)=O)C(OC(C)=O)C2OC(C)=O)cc1 (stereo not given)	3.6	3.9	x	x	8.2	-0.3	x	x	x
COc1ccc(Cc2c(-c3ccc(Cl)cc3)nc3c(C)cc(Br)cn23)c(C)c1	x	8.9	x	x	44.0*	13.3	28.1	23.0	21.1
COC1=C/C(=C/c2c(N)n3nc(CC(=O)N4CCCCC4)sc3nc2=O)C=CC1=O	-46.4	11.8	8.5	11.6	51.4*	6.6	39.3	3.9	52.2*
